Test results reported in ChEMBL document CHEMBL1141282, “Isariotins A-D, alkaloids from the insect pathogenic fungus Isaria tenuipes BCC 7831” (J Nat Prod, 2007).
Converted amounts (≈) assume the structure as drawn. The source made the active and inactive calls. No cut-off for these calls is given here.

Key:
Plasmodium falciparum = assay: Antiplasmodial activity against Plasmodium falciparum K1 to 20 ug/mL; type: functional, organism-based
Candida albicans = assay: Antifungal activity against Candida albicans up to 50 ug/mL; type: functional, organism-based
Pyricularia grisea = assay: Antifungal activity against Magnaporthe grisea up to 50 ug/mL; type: functional, organism-based
KB = assay: Cytotoxicity against human KB cells up to 20 ug/mL; type: functional, cell-based
BC = assay: Cytotoxicity against human BC cells up to 20 ug/mL; type: functional, cell-based
NCI-H187 = assay: Cytotoxicity against human NCI-H-187 cells up to 20 ug/mL; type: functional, cell-based
Vero = assay: Cytotoxicity against African green monkey Vero cells up to 50 ug/mL; type: cell-based; conditions: chlorocebus sabaeus
[1] = system: Mycobacterium tuberculosis; assay: Antitubercular activity against Mycobacterium tuberculosis H37Ra; type: functional
In short: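 Whole-cell test against the H37Ra strain, with the minimum inhibitory concentration (MIC) read out in µg/mL.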

Row | Structure (SMILES) | Activity (Plasmodium falciparum) | Activity (Candida albicans) | Activity (Pyricularia grisea) | Activity (KB) | Activity (BC) | Activity (NCI-H187) | Activity (Vero) | MIC [1]
1 | O=C(/C=C/CCCCCCCCCO)N[C@H]1C[C@@]2(O)C(=O)[C@H]([C@H](O)[C@@H]3O[C@@H]32)[C@H]1O [ISARIOTIN A] | inactive | inactive | inactive | inactive | inactive | inactive | Not Active | 486 µM (≈ 200 µg/mL)
2 | CCCCCCC/C=C/C(=O)N[C@H]1C[C@@]2(O)C(=O)[C@H]([C@H](O)[C@@H]3O[C@@H]32)[C@H]1O [ISARIOTIN D] | inactive | inactive | inactive | inactive | inactive | inactive | Not Active | 544 µM (≈ 200 µg/mL)
3 | O=C(O)CCCCCCCC/C=C/C(=O)N[C@H]1C[C@@]2(O)C(=O)[C@H]([C@H](O)[C@@H]3O[C@@H]32)[C@H]1O [ISARIOTIN B] | inactive | inactive | inactive | inactive | inactive | inactive | Not Active | 
4 | CCCCCC(=O)CCC/C=C/C(=O)N[C@H]1C[C@@]2(O)C(=O)[C@H]([C@H](O)[C@@H]3O[C@@H]32)[C@H]1O [ISARIOTIN C] | inactive | inactive | inactive | inactive | inactive | inactive | Not Active | 488 µM (≈ 200 µg/mL)
